LMPTP block: LMPTP phosphatase inhibitors, primary screen, biochemical, fluorescence intensity, uHTS. Low molecular weight phosphotyrosine protein phosphatase (Homo sapiens), P24666. 0.22% of 360,000 active. inhibition, % at 20 µM. recombinant LMPTP-A, OMFP fluorogenic substrate. AID 651560, 2012;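 active means compounds that cut the enzyme signal by at least half of the control window in the single-dose screen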
Target sequence (P24666 whole entry, looked up): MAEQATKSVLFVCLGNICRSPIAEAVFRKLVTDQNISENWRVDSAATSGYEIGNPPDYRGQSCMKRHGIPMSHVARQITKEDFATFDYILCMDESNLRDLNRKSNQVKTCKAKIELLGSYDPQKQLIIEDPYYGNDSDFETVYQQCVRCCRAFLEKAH
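Test system: LMPTP-A, protein tyrosine phosphatase of low molecular weight; Input: 0.625 nM enzyme; Incubation: 50 min dark incubation at room temperature; Signal: endpoint fluorescence intensity from OMFP dephosphorylation; Read-out basis: % inhibition versus control wells.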
SUMO1-SIM PPI: modulators of SUMO1 protein-protein interactions, primary screen, biochemical, uHTS; Small ubiquitin-related modifier 1 (Homo sapiens), P63165; SUMO1 binding to a labelled peptide, TR-FRET, 1 h; inhibition, % at 20 µM; 0.33% of 360,000 active; AID 602429, 2012; in the data active means inhibition above about 37%
Target sequence (P63165 whole entry, looked up): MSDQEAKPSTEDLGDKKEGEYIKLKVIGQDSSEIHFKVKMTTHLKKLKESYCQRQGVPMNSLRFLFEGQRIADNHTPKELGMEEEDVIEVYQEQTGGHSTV
STEP inh: STEP phosphatase inhibitors, primary screen, biochemical, fluorescence intensity, uHTS. recombinant STEP, OMFP fluorogenic substrate. 0.25% of 360,000 active. AID 588621, 2011. inhibition, % at 20 µM;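 active means inhibition at 20 µM, scaled per plate between control wells, above about 37%, limit read from the data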
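System: STEP phosphatase, cell-free reaction; Buffer or medium: Bis-Tris pH 6.0 buffer with DTT, detergent; Incubation: 20 min at room temperature, dark; Measured by: fluorescence, 480/540 nm.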
Scp1 inh: Scp-1 phosphatase inhibitors, primary screen, biochemical, colorimetric, uHTS; inhibition, % at 20 µM; 0.88% of 340,000 active; Recombinant Scp1, phosphopeptide, malachite green phosphate absorbance; Carboxy-terminal domain RNA polymerase II polypeptide A small phosphatase 1 (Homo …;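 active means inhibition above about 50% at 20 µM, limit read from the data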
Target sequence (Q9GZU7 76-261 limits assumed): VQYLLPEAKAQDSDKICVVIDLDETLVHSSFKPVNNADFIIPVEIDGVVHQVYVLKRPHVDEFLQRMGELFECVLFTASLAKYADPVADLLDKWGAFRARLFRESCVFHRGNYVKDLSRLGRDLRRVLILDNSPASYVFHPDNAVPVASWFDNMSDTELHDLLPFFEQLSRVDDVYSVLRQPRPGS
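Times: enzyme reaction 45 min at room temperature, colour 5 min, stabilisation 30 min. Material: SCP-1 catalytic fragment, aa 76-261. Medium: Acidic Tris acetate buffer with magnesium and detergent. Signal: colorimetric free-phosphate detection, absorbance 630 nm. Read-out basis: % inhibition of SCP-1 phosphate liberation. Reagent: Phosphorylated 17-residue peptide substrate.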
FAS-TE inh: FAS thioesterase domain inhibitors, primary screen, biochemical, fluorescence intensity, uHTS. Fatty acid synthase (Homo sapiens), P49327. recombinant FAS-TE, OMFH fluorogenic substrate, fluorescence endpoint. inhibition, % at 15 µM. 0.67% of 360,000 active. AID 602261, 2012;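 active means compounds whose normalised, plate-corrected inhibition of enzyme fluorescence in the single-dose primary screen is 50% or more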
FAS-TE inh conf: FAS thioesterase domain inhibitors, confirmation, biochemical, fluorescence intensity, single concentration; AID 624325, 2012; inhibition, % at 15 µM; recombinant FAS-TE, OMFH fluorogenic substrate; 45% of 2,300 active; shares compounds with FAS-TE inh;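 active means compounds inhibiting the enzyme by at least 50% at 15 µM in any one of the replicates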
Numbers stand for hits. Only some compounds are listed: those with a hit (about 1.9% of all), similar ones and a draw of the others.

For Cc1cc2nc(-c3cccnc3SCC(=O)NCc3ccco3)[nH]c2cc1C the results were LMPTP block inactive, SUMO1-SIM PPI inactive, STEP inh inactive, Scp1 inh inactive and FAS-TE inh inactive.
CCN(c1ccccc1)S(=O)(=O)c1ccc(NC(=O)c2nc(S(C)(=O)=O)ncc2Cl)cc1 was read as LMPTP block inactive, SUMO1-SIM PPI inactive, STEP inh inactive, Scp1 inh inactive, FAS-TE inh 58 and FAS-TE inh conf 61.
`C=CCn1c(NCc2ccco2)nc2ccccc21` gave LMPTP block inactive, SUMO1-SIM PPI inactive, STEP inh inactive, Scp1 inh inactive and FAS-TE inh inactive.
`O=C(Nc1cnn(C23CC4CC(CC(C4)C2)C3)c1)c1cnn2c(C(F)(F)F)cc(-c3ccco3)nc12` gave LMPTP block inactive, SUMO1-SIM PPI inactive, STEP inh inactive, Scp1 inh inactive, FAS-TE inh 61 and FAS-TE inh conf inactive.
For COC(=O)C[C@H]1C=C[C@H](NC(=O)Nc2ccccc2F)[C@@H](CO)O1 the results were LMPTP block inactive and SUMO1-SIM PPI inactive.
CC(C)C[C@@H]1CN(CCCC[C@H]2CNC(=O)C(=O)N2CCC2CCCCC2)C(=O)C(=O)N1Cc1ccccc1 was read as LMPTP block inactive, SUMO1-SIM PPI inactive and FAS-TE inh inactive.
For O=C(NCC[C@H]1CC[C@H](NS(=O)(=O)c2ccccc2F)[C@@H](CO)O1)c1ccc(F)cc1 the results were LMPTP block inactive and SUMO1-SIM PPI inactive.
Cc1nc2ccc(NC(=O)c3cc([N+](=O)[O-])cc([N+](=O)[O-])c3Cl)cc2s1 was read as LMPTP block inactive, SUMO1-SIM PPI inactive, STEP inh inactive, Scp1 inh inactive, FAS-TE inh 69.9 and FAS-TE inh conf 88.7.
Screening O=C(NC(=S)N1CCN(C(c2ccccc2)c2ccccc2)CC1)c1ccc(S(=O)(=O)N2CCOCC2)cc1 returned LMPTP block inactive, SUMO1-SIM PPI inactive, STEP inh inactive, Scp1 inh inactive, FAS-TE inh 56 and FAS-TE inh conf inactive.
Screening COc1ccc(N2CCN(S(=O)(=O)CCNC(=O)C3CC3)CC2)cc1 returned LMPTP block inactive, SUMO1-SIM PPI inactive, STEP inh inactive, Scp1 inh inactive and FAS-TE inh inactive.
Screening O=C(COC(=O)c1cc([N+](=O)[O-])ccc1N1CCOCC1)NCCc1ccccc1 returned LMPTP block inactive, SUMO1-SIM PPI inactive, STEP inh inactive, Scp1 inh inactive, FAS-TE inh 78 and FAS-TE inh conf 66.
`COc1ccc(S(=O)(=O)Nc2ccc3c(c2)C(=O)N([C@H](C)CO)C[C@H](C)[C@@H](CN(C)C(=O)Nc2ccc(C(F)(F)F)cc2)OCCCC[C@H](C)O3)cc1` gave LMPTP block inactive, SUMO1-SIM PPI inactive, STEP inh inactive, FAS-TE inh 62.8 and FAS-TE inh conf inactive.
Screening Cc1nc2scc(-c3ccc(Cl)cc3)c2c(=O)o1 returned LMPTP block inactive, SUMO1-SIM PPI inactive, STEP inh inactive, Scp1 inh inactive, FAS-TE inh 70.2 and FAS-TE inh conf 65.4.
For Cc1ccc2occ(/C=N/NC(=O)c3ccc(Cl)cc3)c(=O)c2c1 the results were LMPTP block inactive, SUMO1-SIM PPI inactive, STEP inh inactive, Scp1 inh inactive and FAS-TE inh inactive.
COc1ccc(C2c3c(ccc4ccccc34)Oc3ncn4nc(-c5ccco5)nc4c32)cc1 (configuration not stated) was read as LMPTP block inactive, SUMO1-SIM PPI inactive, STEP inh inactive, Scp1 inh inactive, FAS-TE inh 72 and FAS-TE inh conf inactive.
For COc1cccc(-c2cc(C(F)(F)F)nc(-n3cncn3)n2)c1 the results were LMPTP block inactive, SUMO1-SIM PPI inactive, STEP inh inactive, Scp1 inh inactive and FAS-TE inh inactive.
CCCCC(CC)C(=O)O (configuration not stated) was read as LMPTP block inactive, SUMO1-SIM PPI inactive, STEP inh inactive, Scp1 inh inactive and FAS-TE inh inactive.
Screening COc1ccccc1NC(=O)c1ccccc1S(=O)(=O)c1ccc([N+](=O)[O-])cc1 returned LMPTP block inactive, SUMO1-SIM PPI inactive, STEP inh inactive, Scp1 inh inactive, FAS-TE inh 54 and FAS-TE inh conf 63.
CC(NC(=O)/C(C#N)=C1\N=C(NC(=O)c2cccs2)c2ccccc21)c1ccccc1 (configuration not stated) was read as LMPTP block inactive, SUMO1-SIM PPI inactive, STEP inh inactive, Scp1 inh inactive and FAS-TE inh inactive.
CC(C)NC(=O)C(C)Oc1ccc(S(=O)(=O)NCc2ccc3c(c2)OCO3)cc1 (configuration not stated) was read as LMPTP block inactive, SUMO1-SIM PPI inactive, STEP inh inactive, Scp1 inh inactive and FAS-TE inh inactive.
O=C(CN1c2ccccc2Sc2ccccc21)N/N=C/c1ccc([N+](=O)[O-])cc1 was read as LMPTP block inactive, SUMO1-SIM PPI inactive, STEP inh inactive, Scp1 inh inactive, FAS-TE inh 69 and FAS-TE inh conf inactive.
`CC1CCN(S(=O)(=O)c2ccc3c(c2)c(=O)c(C(=O)NCc2ccco2)cn3C)CC1` gave LMPTP block inactive, SUMO1-SIM PPI inactive, STEP inh inactive, Scp1 inh inactive, FAS-TE inh 71.0 and FAS-TE inh conf 80.2.
`CCSc1nnc(NC(=O)CCc2ccc(OC)cc2)s1` gave LMPTP block inactive, SUMO1-SIM PPI inactive, STEP inh inactive, Scp1 inh inactive and FAS-TE inh inactive.
Screening Cc1ccc(C(=O)O/N=C(\N)Cc2cccs2)cc1[N+](=O)[O-] returned LMPTP block inactive, SUMO1-SIM PPI inactive, STEP inh inactive, Scp1 inh inactive, FAS-TE inh 62 and FAS-TE inh conf 76.
For Cc1ccc(C(=O)NCCSC(C)(C)C)cc1[N+](=O)[O-] the results were LMPTP block inactive, SUMO1-SIM PPI inactive, STEP inh inactive, Scp1 inh inactive, FAS-TE inh 56 and FAS-TE inh conf 56.
CCOc1ccc(-c2c(C)n([O-])c3c([n+]2=O)CCCCC3)cc1 was read as LMPTP block inactive, SUMO1-SIM PPI inactive, STEP inh inactive, Scp1 inh inactive and FAS-TE inh inactive.

Assay outcomes as filed in PubChem.
